Compound activity as filed in PubChem BioAssay.
A selection: hits, their analogues and other compounds. The true share with any hit is near 3.5%.
MrgX1 allo act: allosterically activates human MrgX1 receptor signaling | AID 588675 | 310,000 tested, 0.63% active | MrgX1-HEK293, Fluo-4 calcium flux, FDSS; hits give high values | B-score at 10 µM;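 active = plate-corrected calcium response at least 3 library SD above typical, normal starting fluorescence, not activating the receptor alone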;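 also: compound read alongside a low EC10 to EC30 dose of BAM8-22 agonist; peak minus trough fluorescence over baseline measured at the second addition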
Target sequence (Q96LB2 whole entry, looked up): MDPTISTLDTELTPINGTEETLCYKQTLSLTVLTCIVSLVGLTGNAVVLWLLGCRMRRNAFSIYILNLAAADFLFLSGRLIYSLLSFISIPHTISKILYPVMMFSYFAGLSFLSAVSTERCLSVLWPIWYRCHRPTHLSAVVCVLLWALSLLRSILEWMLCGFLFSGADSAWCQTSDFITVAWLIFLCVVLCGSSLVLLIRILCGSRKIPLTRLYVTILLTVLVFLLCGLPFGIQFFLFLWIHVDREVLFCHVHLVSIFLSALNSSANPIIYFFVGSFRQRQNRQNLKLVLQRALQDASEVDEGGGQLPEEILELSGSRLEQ
RGS4 inh: human RGS4 inhibition; HEK293 M3R/RGS4 inducible, Fluo-4 calcium flux; hits give high values; triggered by carbachol at its EC20; B-score at 10 µM; 310,000 tested, 0.45% active; AID 463165;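 active = B-score, a plate-corrected calcium signal, over three deviations above library mean, with baseline fluorescence within five deviations of library mean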;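 also: RGS4 expression induced by doxycycline in cells with stable M3 receptor; B-score is computed from the integrated fluorescence ratio over baseline after carbachol; higher B-score means a larger calcium signal and so more RGS4 inhibition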
Target sequence (P49798 whole entry, looked up): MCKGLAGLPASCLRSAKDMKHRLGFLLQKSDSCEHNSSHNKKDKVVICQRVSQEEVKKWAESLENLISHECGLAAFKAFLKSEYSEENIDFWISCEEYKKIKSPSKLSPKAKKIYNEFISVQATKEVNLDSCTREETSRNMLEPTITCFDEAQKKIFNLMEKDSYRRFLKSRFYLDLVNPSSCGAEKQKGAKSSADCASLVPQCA
MrgX1 agonist: human MrgX1 receptor agonism, primary screen; Q96LB2; MrgX1-HEK293 cells, Fluo-4 calcium fluorescence, agonist mode; hits give high values; B-score at 10 µM; 310,000 tested, 0.44% active; AID 588627;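 active = calcium response B-score plate-corrected fluorescence ratio at least 3 library SD, with starting fluorescence B-score inside 5 SD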
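Test system: Stable human MrgX1 HEK293 cell line | Schedule: Overnight plating before 1 h dye loading | Read-out basis: Baseline-normalised fluorescence change ratio, B-scored | Detection: Kinetic calcium dye fluorescence, Fluo-4 NW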
MrgX1 antagonist: human MrgX1 receptor antagonism, primary screen. Q96LB2. MRGX1-HEK293 calcium flux, Fluo-4, BAM8-22 antagonism; hits give low values. B-score at 10 µM. 310,000 tested, 1.3% active. AID 588676;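 active = calcium-response B-score plate-corrected more than 3 library SD below zero, starting fluorescence within 5 deviations, no agonist response on first addition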;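 also: peak minus trough fluorescence over baseline after final BAM8-22 challenge near maximal dose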
RGS4 pot: RGS4 potentiation or activation. HEK293 M3R/inducible RGS4, carbachol calcium flux Fluo4; hits give low values. B-score at 10 µM. 310,000 tested, 0.92% active. AID 463111;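 active = B-score of the integrated calcium signal more than 4 SD below the library mean, with starting fluorescence not abnormally high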;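 also: negative B-score means reduced calcium response which marks RGS4 activation or potentiation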
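Material: M3R-expressing HEK293 line, RGS4 induced by doxycycline | Schedule: Overnight RGS4 induction, 30 min dye load 37 °C, 20 min compound RT | Measured by: Fluo4 fluorescence kinetic imaging of calcium | Read-out: Integrated calcium ratio converted to B score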
The depositor's hits bear a star; i = inactive; . = no result shown.

SMILES	MrgX1 allo act	RGS4 inh	MrgX1 agonist	MrgX1 antagonist	RGS4 pot
COc1cc(CC(=O)OCn2nnc3ccccc3c2=O)cc(OC)c1OC	i	i	i	i	i
Cc1c2ccccc2nc2c(F)c(NC(C)C)c(F)c(F)c12	i	i	i	i	i
CCOc1cc(C(=O)NC(=S)Nc2nc(C)cc(C)n2)cc(OCC)c1OCC	i	i	i	i	i
O=C1C(Cl)=C(Nc2ccc3cn[nH]c3c2)C(=O)c2ccccc21	i	i	i	-9.6*	i
CCNC(=S)N/N=C/c1ccc(OCc2ccc(C(=O)OC)cc2)cc1	i	i	i	-4.7*	i
CCOC(=O)C1(Cc2ccc(Cl)cc2)CCN(C(=O)c2cscn2)CC1	i	i	i	i	i
Cc1[nH]ccc(=O)c1Oc1ncc(C(F)(F)F)cc1Cl	i	i	i	i	i
CS(=O)(=O)C1=NN2C(=N)/C(=C\c3ccc(OC(=O)c4ccco4)cc3)C(=O)N=C2S1	12*	i	i	i	i
O=C(N1CCCCC1)N1CCN(S(=O)(=O)c2ccc(Cl)cc2)CC1	i	i	i	i	i
COc1ccccc1NC(=O)c1[nH]c(C)c(C(C)=O)c1C	i	.	i	i	.
CCOc1cc(C(C(=O)NCC2CCCO2)N(C(=O)Cn2nnc3ccccc32)c2ccccc2C(C)=O)ccc1O (stereo not given)	i	i	i	i	i
Cc1c(CCOC(=O)c2ccccc2)sc[n+]1Cc1ccccc1	i	i	i	i	-10*
CCC(NC(=S)NC1CCCCC1)c1ccc(C(C)C)cc1 (stereo not given)	i	i	i	-5.3*	-8.5*
COc1ccc(S(=O)(=O)/N=C2/C=CC(=O)C(C)=C2C)cc1	i	i	i	i	i
CCCc1cc(-c2nc(N)ncc2-c2ccc3c(c2)OCCCO3)c(O)cc1OC	i	i	i	i	-9.2*
CCN(/N=C/C=C/c1ccccc1)c1cc(=O)n(C)c(=O)[nH]1	i	i	i	-5.6*	i
COc1cc(NC(=O)c2ccccc2-c2ccccc2)cc(OC)c1OC	i	i	i	i	i
CN1CC=C2C(C#N)=C(N)C(C#N)(C#N)C(Cc3ccccc3)C2C1 (stereo not given)	i	i	36*	i	i
COc1ccc(/C=C2\SC(=O)N(CC(=O)NC3CCS(=O)(=O)C3)C2=O)cc1 (stereo not given)	i	i	i	i	i
O=C(O)c1cccc(-c2ccc(/C=c3/sc4nc5ccccc5n4c3=O)o2)c1	i	i	i	-12*	i
O=C1NC(=S)S/C1=C1\Sc2ccccc2N1CCCS(=O)(=O)O	i	i	i	-4.8*	i
NC(=O)N/N=C/c1ccccc1OCC(=O)NCc1ccccc1	i	i	i	-4.8*	i
c1ccc(SSc2ccccn2)nc1	i	i	32*	i	i
C=CCn1c(COc2ccc(F)cc2)nnc1SCC(=O)NC1CCS(=O)(=O)C1 (stereo not given)	i	i	i	i	i
Cc1cccc(Cn2c(C(=O)OC(C)C)cc3c2ccn3C)c1	i	i	i	i	i
SMILES	MrgX1 allo act	RGS4 inh	MrgX1 agonist	MrgX1 antagonist	RGS4 pot
CCC1CCCCN1CCCNC(=O)CSc1nc2nc(C)c(Cc3ccc(C)cc3)c(C)n2n1 (stereo not given)	i	i	i	i	i
O=C(Nc1ccccc1Cl)C1(c2ccccc2)CC1(Cl)Cl (stereo not given)	i	i	i	i	-7*
CC1OC(O[C@H]2CC[C@]3(C)C4C=C[C@]56OC[C@@]7(CC[C@@H](C)[C@H](C)C75)[C@H](O)C[C@@]6(C)[C@]4(C)CC[C@H]3C2(C)C)C(OC2OC(CO)C(O)C(O)C2OC2OCC(O)C(O)C2O)C(O)C1O (stereo not given in full)	.	i	.	.	-7.5*
O=[N+]([O-])c1ccc(-c2ccc(/C=N/Nc3nc(N4CCCCC4)nc(N4CCCCC4)n3)o2)cc1	.	i	.	.	i
CCOc1cc(N(CC)CC)ccc1/C=C(/C#N)c1nc2ccccc2[nH]1	i	i	79*	i	i
Cc1ccc(S(=O)(=O)N(CC(=O)Nc2ccccc2C(=O)O)c2ccc(Cl)cc2)cc1	i	i	i	i	i
Cc1nc(N2CCCCC2)c2c(C)c(C(=O)Nc3ccc4c(c3)OCCO4)sc2n1	i	i	i	i	-7*
O=C(c1ccc2nc3ccccc3c(=O)n2c1)N1CCN(Cc2ccc3c(c2)OCO3)CC1	i	i	i	-9.6*	i
CCN1CCc2nc(NC(=O)CC(c3ccccc3)c3ccccc3)sc2C1	i	i	i	i	i
COc1ccc(N2C(=O)[C@@H]3[C@H](C2=O)[C@H]2c4ccccc4C=CN2[C@@H]3C(=O)Nc2ccccc2)cc1	i	.	i	-7.1*	.
CC(NC(=O)/C(C#N)=C/c1ccco1)c1ccccc1 (stereo not given)	i	i	i	i	i
O=C(CCC(=O)Nc1ccccc1Cl)NN=C1CCCC1	i	i	i	i	i
Cc1ccc(S(=O)(=O)Nn2c(O)c(C=C3N=c4ccccc4=N3)sc2=S)cc1	i	i	i	-5.3*	i
Cc1ccc(C)c(-c2cc(C(=O)Nc3cccc(C(=O)O)c3)c3ccccc3n2)c1	i	i	i	i	i
COc1ccc(NC(=O)CSc2nnc(-c3ccccc3)n2N)cc1	i	i	i	i	i
Cc1ccc(NC(=O)CN2CCN(CCN=CC3=C(O)CC(c4ccc(C)cc4)CC3=O)CC2)cc1 (stereo not given)	i	i	i	i	i
CCc1ccc(CNc2ccc3c(c2)ncn3C(C)(C)C)cc1	i	i	i	i	i
COc1ccccc1N1CCN(C(=O)c2sc3nc(C)nc(N4CCN(c5ccccn5)CC4)c3c2C)CC1	i	i	i	i	-8.2*
COc1ccc(CC(=O)NC(=S)NNC(=O)COc2c(C)cccc2C)cc1	i	i	27*	i	i
CCc1sc(NC(C)=O)nc1-c1ccccc1	i	i	i	i	i
COc1ccc(C2(C(=O)N3CCCC3)CCOCC2)cc1OC	i	i	i	i	i
O=C(NCc1ccco1)c1cc2c(s1)CCCCC2	i	i	i	i	-7.1*
O=C(Nc1nnc(CSCc2ccc(Cl)cc2)s1)c1cccc([N+](=O)[O-])c1	i	i	i	-9.5*	i
COc1cc(/C=C(/C(=O)O)c2ccc(-c3ccccc3)cc2)cc(OC)c1OC	i	i	i	i	i
O=C(OC(C(=O)Nc1cc(Cl)cc(Cl)c1)c1ccccc1)C1=COCCO1 (stereo not given)	i	i	i	-5.3*	i
COc1ccc(CCNC(=O)COC(=O)/C=C/c2ccc(OC)c(OC)c2)cc1	i	i	i	-4.5*	i
COc1cccc(CNc2ccc(F)c([N+](=O)[O-])c2)c1O	18*	i	i	i	i
CCOC(=O)c1ccc(-n2ncc(C(=O)OCC)c2N)cc1	i	i	i	i	i
